According to ChEMBL document CHEMBL1129310, “(Aminoalkyl)indole isothiocyanates as potential electrophilic affinity ligands for the brain cannabinoid receptor” (J Med Chem, 1996):
pIC50: −log10 of the molar value.

Each compound was assayed against T1, Cannabinoid receptor 1 (Rattus norvegicus, UniProt P20272) (assay: Binding affinity against brain cannabinoid receptor 1 using [3H]CP-55940 as radioligand at 0.25 nM concentration).
Procedure, shortened: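 Rat brain P2 membranes (30 µg protein) were suspended in 20 mM potassium diethylmalonate pH 7.5 with 2.25 mM MgCl2 and 0.025% β-cyclodextrin, then incubated with [3H]CP-55940 for 1 h at 30 °C. Compounds came from DMSO stocks diluted through β-cyclodextrin. The reaction was stopped with BSA and glass-fibre filtration. Nonspecific binding was defined with 0.1 µM desacetyllevonantradol. Displacement curves were fitted by nonlinear regression, triplicate points.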

T1 sequence (P20272 whole entry): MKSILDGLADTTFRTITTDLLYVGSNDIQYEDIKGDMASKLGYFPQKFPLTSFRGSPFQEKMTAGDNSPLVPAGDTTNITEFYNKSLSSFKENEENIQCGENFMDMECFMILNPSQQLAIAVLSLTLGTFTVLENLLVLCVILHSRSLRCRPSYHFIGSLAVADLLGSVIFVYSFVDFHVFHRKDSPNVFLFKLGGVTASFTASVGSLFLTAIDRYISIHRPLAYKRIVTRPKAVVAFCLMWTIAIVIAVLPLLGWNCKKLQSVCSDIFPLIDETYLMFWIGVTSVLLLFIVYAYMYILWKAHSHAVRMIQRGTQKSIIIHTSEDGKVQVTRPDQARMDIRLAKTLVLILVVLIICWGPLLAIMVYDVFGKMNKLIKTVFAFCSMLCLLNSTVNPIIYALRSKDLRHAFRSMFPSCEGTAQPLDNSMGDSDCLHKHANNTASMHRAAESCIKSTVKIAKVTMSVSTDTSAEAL

**Q.** With `O=C(c1cccc2ccccc12)c1cn(CCN2CCOCC2)c2ccccc12` as the compound, how does the pIC50 read?
**A.** Its pIC50 is 7.34.

**Q.** `O=C(c1cccc2cc(N=C=S)ccc12)c1cn(CCN2CCOCC2)c2ccccc12` was tested. Which pIC50 did it give?
**A.** Its pIC50 is 6.28.

**Q.** How did the pIC50 turn out when `O=C(c1ccc(N=C=S)c2ccccc12)c1cn(CCN2CCOCC2)c2ccccc12` was run?
**A.** The pIC50 was 6.36.

**Q.** `O=C(c1cc(N=C=S)cc2ccccc12)c1cn(CCN2CCOCC2)c2ccccc12` was tested. Which pIC50 did it give?
**A.** Its pIC50 is 6.04.

**Q.** `O=C(c1cccc2ccccc12)c1cn(CCN2CCOCC2)c2cc(N=C=S)ccc12` was tested. Which pIC50 did it give?
**A.** The pIC50 was 6.80.

What follows are compounds tested against T1, Cannabinoid receptor 1 (assay: Binding affinity against brain Cannabinoid receptor 1 using [3H]CP-55940 as radioligand at 1.1 nM concentration).

**Q.** `Cc1c(C(=O)c2ccc(N=C=S)c3ccccc23)c2ccccc2n1CCN1CCOCC1` was tested. Which pIC50 did it give?
**A.** Its pIC50 is 6.16.
